TRPML3 agonist = human TRPML3 channel agonists, primary screen, cell-based, HEK293 TRPML3-YFP, Fluo-8 calcium fluorescence, 3 µM. actives 0.29% (n = 220,000). 100% = the carbachol control signal. AID 1448, 2008. activation, % at 3 µM. Mucolipin-3 (Homo sapiens), Q8TDD5;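 active = activation above its plate's cutoff, the mean activation of the plate's test wells plus 3 SD, cut at about 12% in these data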;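 note: 0% = DMSO only wells and 100% = carbachol wells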
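Test system: HEK293 cells stably carrying human TRPML3-YFP; Doses: single dose, 3 µM final nominal compound, 0.3% DMSO final; Schedule: dye loading 1 h 37 °C then 30 min ambient, 125 s read; Technique: Fluo-8 calcium fluorescence; Benchmarks: high control carbachol 87 µM, low control DMSO.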
zfTRPN1 agonist = zebrafish TRPN1 channel agonists, primary screen, cell-based, HEK293, calcium fluorescence. transient receptor potential cation channel N1 (TRPN1/NompC), Danio rerio. actives 0.18% (n = 220,000). AID 1424, 2008. HEK293 zebrafish TRPN1-YFP, Fluo-8 calcium fluorescence; 100% = response to 87 µM carbachol. activation, % at 3 µM;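 active = activation above its plate's cutoff, the mean activation of test wells on that plate plus 3 SD, cut at about 19% in these data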;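 note: 0% = DMSO alone and 100% = 87 µM carbachol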
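System: zebrafish TRPN1-YFP in HEK293 cells / Dosing: 3 µM single point / Timing: dye loading 1 h at 37 °C, then 30 min room temperature / Signal: Fluo-8 calcium fluorescence, excitation 470-495 nm, emission 515-575 nm / Read-out basis: percent activation from peak over basal fluorescence ratio, control-normalized / Control set: high carbachol 87 µM, low DMSO alone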
CHO parental Ca = ATP-evoked calcium signal inhibitors, parental CHO, primary screen, counter-screen for OX1R antagonist project, cell-based, fluorescence, Fluo-8 calcium dye; AID 463079, 2010; parental CHO-K1, ATP-induced calcium, Fluo-8 fluorescence; actives 0.63% (n = 330,000); inhibition, % at 5.6 µM;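 active = inhibition above that plate's mean sample inhibition plus 3 SD, cut at about 26% in these data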;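 note: 0% = ATP-challenged DMSO wells and 100% = DMSO wells without ATP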
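Assay system – parental CHO cells · Reagent – ATP stimulus · Detection – intracellular calcium via Fluo-8 no-wash fluorescent dye · Evaluation – percent inhibition of ATP-evoked calcium rise, normalized to controls · Controls – ATP wells versus no-ATP DMSO wells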
OX1R antag-1 = antagonists of human orexin 1 receptor (OX1R) | AID 485270, 2010 | actives 1.8% (n = 330,000) | inhibition, % at 6.6 µM | Orexin/Hypocretin receptor type 1 (Homo sapiens), O43613 | OX1R-expressing cells, FRET antagonist read-out; in the data active = inhibition mostly above about 38%, no sharp cut-off; inactive = mostly below about 40%;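 note: 0% = agonist challenge alone and 100% = reference antagonist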
Target sequence (O43613 whole entry, looked up): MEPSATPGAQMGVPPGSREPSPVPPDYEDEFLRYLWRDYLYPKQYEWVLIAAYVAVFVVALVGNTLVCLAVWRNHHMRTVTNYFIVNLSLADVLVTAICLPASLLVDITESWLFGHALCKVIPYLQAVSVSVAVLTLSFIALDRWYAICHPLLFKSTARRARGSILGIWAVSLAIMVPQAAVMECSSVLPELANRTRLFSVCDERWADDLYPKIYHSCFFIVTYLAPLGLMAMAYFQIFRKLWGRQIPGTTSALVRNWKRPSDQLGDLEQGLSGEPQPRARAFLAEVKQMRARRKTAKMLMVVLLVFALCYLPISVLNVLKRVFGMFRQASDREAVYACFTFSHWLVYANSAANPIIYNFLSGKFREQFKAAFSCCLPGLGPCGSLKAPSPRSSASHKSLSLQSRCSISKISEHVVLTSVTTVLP
OX1R antag-2 = OX1R (HCRTR1) antagonists, primary screen, fluorescence, CHO/OX1R cells, Fluo-8 calcium, orexin A | AID 434989, 2010 | Fluo-8 calcium fluorescence | inhibition, % at 5 µM | actives 0.43% (n = 330,000) | Orexin/Hypocretin receptor type 1 (Homo sapiens), O43613;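 active = inhibition above its plate's threshold, mean inhibition of all tested compounds on the plate plus 3 SD, cut at about 37% in these data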;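 note: 0% = orexin A challenge wells and 100% = SB-334867-A antagonist wells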
OX1R Ca confirm = OX1R (HCRTR1) antagonists, confirmation, fluorescence, CHO/OX1R cells, Fluo-8 calcium, orexin A; shares compounds with OX1R antag-2; orexin A calcium Fluo-8 fluorescence; inhibition, % at 5 µM; actives 38% (n = 1,100); AID 492963, 2010; in the data active = inhibition above about 29%;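 note: 0% = agonist challenge alone and 100% = reference antagonist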
CHO Ca counter = ATP-evoked calcium inhibition in parental CHO, counter-screen for OX1R antagonist project, cell-based, fluorescence, CHO-K1, triplicate. shares compounds with OX1R antag-2. ATP-induced calcium, Fluo-8 fluorescence. actives 9.3% (n = 1,100). inhibition, % at 5.6 µM. AID 492965, 2010;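 active = inhibition above a per-plate limit, the mean inhibition of that plate's test compounds plus 3 SD, cut at about 25% in these data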;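 note: 0% = ATP challenge with DMSO and 100% = DMSO without ATP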
OX1R HTRF conf = OX1R (HCRTR1) antagonists, confirmation, cell-based, HTRF; shares compounds with OX1R antag-1; OX1R-expressing cells, HTRF antagonist assay; inhibition, % at 6.6 µM; actives 49% (n = 1,800); AID 492964, 2010; in the data active = inhibition above about 55%;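 note: CHO cells expressing OX1R stimulated with orexin A at about EC80; 0% = agonist challenge alone and 100% = reference antagonist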
CHO-K1 HTRF = signal inhibition in parental CHO-K1 cells, counter-screen for OX1R antagonist project, cell-based, HTRF. inhibition, % at 6.6 µM. shares compounds with OX1R antag-1. HTRF counterscreen. actives 48% (n = 1,800); in the data active = inhibition above about 17%;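 note: 0% = agonist challenge with vehicle and 100% = vehicle alone without agonist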
* = called active by the depositor; . = not tested or not shown. Only some compounds are listed: those with a hit (about 2.5% of all), similar ones and a draw of the others.

SMILES	TRPML3 agonist	zfTRPN1 agonist	CHO parental Ca	OX1R antag-1	OX1R antag-2	OX1R Ca confirm	CHO Ca counter	OX1R HTRF conf	CHO-K1 HTRF
O=C(Cn1cnc2cc([N+](=O)[O-])ccc2c1=O)Nc1ccc(Br)cc1	0	0	-10	9	-13	.	.	.	.
CC1=C(C(=O)Nc2ccc(C(=O)N3CCN(c4cccc(Cl)c4)CC3)cc2)SCCO1	.	.	-11	7	-15	.	.	.	.
O=C(c1ccccc1[N+](=O)[O-])n1cnc2ccccc21	1	0	0	15	4	.	.	.	.
Cc1ccc(S(=O)(=O)N2CCCC2C(=O)Nc2nc3c(s2)CCCC3)cc1 (stereo not given)	-1	1	-18	78*	44*	31*	-14	93*	1
O=C(CN1C(=O)/C(=C\c2cccc(Br)c2)Oc2ccccc21)NCC1CCCO1 (stereo not given)	.	.	-23	67*	32	79*	-13	90*	1
COc1ccc(-c2nnc(SCc3ccccc3F)o2)cc1	0	-1	-16	16	-14	.	.	.	.
Cc1cc(Cl)ccc1OCCCC(=O)NCCN1C(=O)S/C(=C\c2cccnc2)C1=O	1	3	-25	114*	94*	94*	-6	91*	10
Cc1ccc(NS(=O)(=O)c2ccc3c(c2)NC(=O)CCS3)cc1C	.	.	-13	8	-17	.	.	.	.
Cc1cccc(OCC(=O)N/N=C\c2cn(C)c3ccccc23)c1	-1	-1	1	45*	30	5	7	38	3
CCN1C(=O)c2cccc3c(S(=O)(=O)NCCc4c[nH]c5ccccc45)ccc1c23	1	0	-18	81*	38	32*	2	72*	2
Cc1ccc2nc(SCC(=O)c3c(C)[nH]c4ccccc34)[nH]c2c1	0	1	-11	89*	32	29*	-5	78*	-1
O=C(COC(=O)[C@H](Cc1c[nH]c2ccccc12)NC(=O)c1cccs1)NCc1ccccc1	0	1	17	16	33	23	0	.	.
CSc1ncccc1C(=O)Nc1nc2ccc(S(C)(=O)=O)cc2s1	2	0	-8	28	-10	.	.	.	.
Cc1ccc(S(=O)(=O)N2CCN(Cc3nnc(-c4c(-c5ccccc5)noc4C)o3)CC2)cc1	.	.	-8	4	-12	.	.	.	.
Cc1ccc2nsnc2c1S(=O)(=O)NCCc1c(C)[nH]c2ccc(F)cc12	1	1	-6	78*	70*	38*	-4	62*	5
COc1ccc(NC(=O)C(=O)Nc2cccc3cccnc23)cc1OC	.	.	-4	81*	53*	61*	-4	93*	13
COC(=O)[C@H](CC(C)C)NS(=O)(=O)c1ccccc1	.	.	-2	6	-6	.	.	.	.
COc1cccc(C(=O)NCC2CCCN2S(=O)(=O)c2ccccc2)c1 (stereo not given)	.	.	-30	49*	40	13	-18	63*	-6
O=C(O)C1C2C=CC(C2)C1C(=O)Nc1ccc(Cl)c(Cl)c1 (stereo not given)	.	.	4	6	5	.	.	.	.
COc1ccc(S(=O)(=O)Nc2ccc(S(=O)(=O)N3CCCCC3)cc2)cc1	0	0	22	17	31	15	-1	.	.
O=C(NCc1ccccc1)C1CCN(S(=O)(=O)c2ccc(Cl)cc2)CC1	1	2	-6	4	-8	.	.	.	.
CC(C)c1ccc(CN(C)C(=O)c2ccc(S(=O)(=O)NCc3ccco3)cc2)cc1	.	.	-9	42*	44*	25	25*	42	-4
Cn1c(Cn2c(=O)sc3ccccc32)nnc1SCc1cccc(F)c1	0	0	-13	8	-15	.	.	.	.
CCOc1ccc(C2(C)CC(=O)N(C)C2=O)cc1 (stereo not given)	.	.	-9	1	-6	.	.	.	.
CSc1cccc(N2CC(C(=O)NCCN3C(=O)S/C(=C\c4cccnc4)C3=O)CC2=O)c1 (stereo not given)	.	.	-10	145*	33	67*	-6	112*	33*
SMILES	TRPML3 agonist	zfTRPN1 agonist	CHO parental Ca	OX1R antag-1	OX1R antag-2	OX1R Ca confirm	CHO Ca counter	OX1R HTRF conf	CHO-K1 HTRF
CCc1ccc(/C=C2/Sc3ccccc3N(CC(=O)NCC3CCCO3)C2=O)cc1 (stereo not given)	.	.	13	95*	84*	45*	-14	87*	5
Cc1cc2nn(-c3ccccc3)nc2cc1NC(=O)c1cccs1	0	1	-13	79*	61*	17	2	70*	18*
Cc1ccc(OCCC(=O)N(CCC(C)C)c2c(N)n(Cc3ccccc3)c(=O)[nH]c2=O)cc1	.	.	-13	26	37	-5	-11	.	.
Cc1[nH]c2ccc(C(=O)OC(C)C(=O)NC3CCCCC3C)cc2c1C (stereo not given)	.	.	11	28	32	14	-6	.	.
N#CCC(=O)Nc1ccc(C(=O)Nc2cccnc2)cc1	0	0	-2	91*	32	3	13	23	-3
C[N+]1=C(/C=C/Nc2ccccc2Cl)C(C)(C)c2ccccc21	1	1	14	16	9	.	.	.	.
Nc1nc2ccc(-c3nc4ccccc4o3)cc2s1	1	0	-12	97*	72*	32*	-4	89*	5
Cc1cc(C)nc(NC(=O)CSc2nc3ccccc3s2)n1	0	0	-11	98*	43*	42*	-8	82*	-1
O=C(Nc1cccc(Cl)c1)c1ccc(F)c(S(=O)(=O)NCc2cccs2)c1	2	4	-17	85*	63*	31*	-5	78*	1
CCN1CCN(c2ccc(Cl)cc2NC(=O)c2ccc(-n3nc(C)cc3C)cc2)CC1	.	.	-13	10	-20	.	.	.	.
NNC(=O)c1cc2c(N3CCC(Cc4ccccc4)CC3)ncnc2s1	3	5	17	8	32	14	11	.	.
CC1CC(C)CN(C(=O)CNC(=O)c2sc3ccccc3c2Cl)C1 (stereo not given)	.	.	-26	70*	55*	27	-11	83*	8
